Test results published in ChEMBL document CHEMBL2062488, “Exploration of diverse hinge-binding scaffolds for selective Aurora kinase inhibitors” (Bioorg Med Chem Lett, 2012).

Experiments:
Aurora kinase B [1] = molecular target: T1, Aurora kinase B (Homo sapiens, UniProt Q96GD4); experiment: Inhibition of Aurora B kinase in presence of 10 uM ATP
NCI-H1299 = experiment: Cell cycle arrest in human NCI-H1299 assessed as induction of polyploidy after 48 hrs by Hoechst staining-based fluorescence microscopic analysis; assay type: functional; conditions: NCI-H1299, 48 h
Summary of the method: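 NCI-H1299 cells seeded at 4 K/well and left overnight to adhere. Compounds at varying concentrations added in duplicate wells, RPMI 1640 with 10% fetal calf serum, 37 °C for 48 h. Cells fixed in 3% formalin for 1 h, Hoechst-stained and imaged by high-content fluorescence microscopy (360/460 nm) for nuclear area. Polyploid (≥4N) cells had nuclear area >750. EC15 is the concentration giving 15% polyploid cells, from least-squares fit of log dose-response.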

[2] = molecular target: T2, Calcium/calmodulin-dependent protein kinase type IV (Homo sapiens, UniProt Q16566); experiment: Inhibition of Camk4 in presence of 10 uM ATP
T2 sequence (Q16566 whole entry): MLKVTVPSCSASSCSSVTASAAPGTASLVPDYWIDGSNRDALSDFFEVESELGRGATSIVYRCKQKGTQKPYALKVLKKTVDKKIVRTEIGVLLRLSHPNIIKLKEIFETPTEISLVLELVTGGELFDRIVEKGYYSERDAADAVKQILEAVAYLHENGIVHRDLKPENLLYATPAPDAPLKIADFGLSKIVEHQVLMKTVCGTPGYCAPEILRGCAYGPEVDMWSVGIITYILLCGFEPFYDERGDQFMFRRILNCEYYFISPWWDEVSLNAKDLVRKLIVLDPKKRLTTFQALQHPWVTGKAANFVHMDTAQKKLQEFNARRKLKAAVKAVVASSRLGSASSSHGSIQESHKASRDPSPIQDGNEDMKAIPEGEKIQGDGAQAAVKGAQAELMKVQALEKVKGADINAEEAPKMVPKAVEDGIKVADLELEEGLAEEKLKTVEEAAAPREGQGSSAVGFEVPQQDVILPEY

Aurora kinase A [3] = molecular target: T3, Aurora kinase A (Homo sapiens, UniProt O14965); experiment: Inhibition of Aurora A kinase in presence of 10 uM ATP
T3 sequence (O14965 whole entry): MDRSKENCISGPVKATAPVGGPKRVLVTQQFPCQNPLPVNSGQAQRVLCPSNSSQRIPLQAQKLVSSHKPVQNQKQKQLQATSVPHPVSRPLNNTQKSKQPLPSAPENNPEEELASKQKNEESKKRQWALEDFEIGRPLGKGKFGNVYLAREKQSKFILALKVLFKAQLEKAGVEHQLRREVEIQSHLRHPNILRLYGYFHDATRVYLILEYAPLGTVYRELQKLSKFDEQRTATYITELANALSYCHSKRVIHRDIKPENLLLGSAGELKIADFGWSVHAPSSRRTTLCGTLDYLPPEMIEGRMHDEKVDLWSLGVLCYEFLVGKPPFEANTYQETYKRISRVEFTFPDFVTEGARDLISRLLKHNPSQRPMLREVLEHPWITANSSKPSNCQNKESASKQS

Aurora kinase B [4] = molecular target: T1, Aurora kinase B; experiment: Inhibition of Aurora B kinase by HTRF analysis in presence of 1 mM ATP
[5] = molecular target: Activin receptor type-1-like (Homo sapiens, UniProt P37023); experiment: Inhibition of Alk1 in presence of 10 uM ATP
[6] = molecular target: T4, Serine/threonine-protein kinase PLK4 (Homo sapiens, UniProt O00444); experiment: Inhibition of Plk4 in presence of 10 uM ATP
T4 sequence (O00444 whole entry): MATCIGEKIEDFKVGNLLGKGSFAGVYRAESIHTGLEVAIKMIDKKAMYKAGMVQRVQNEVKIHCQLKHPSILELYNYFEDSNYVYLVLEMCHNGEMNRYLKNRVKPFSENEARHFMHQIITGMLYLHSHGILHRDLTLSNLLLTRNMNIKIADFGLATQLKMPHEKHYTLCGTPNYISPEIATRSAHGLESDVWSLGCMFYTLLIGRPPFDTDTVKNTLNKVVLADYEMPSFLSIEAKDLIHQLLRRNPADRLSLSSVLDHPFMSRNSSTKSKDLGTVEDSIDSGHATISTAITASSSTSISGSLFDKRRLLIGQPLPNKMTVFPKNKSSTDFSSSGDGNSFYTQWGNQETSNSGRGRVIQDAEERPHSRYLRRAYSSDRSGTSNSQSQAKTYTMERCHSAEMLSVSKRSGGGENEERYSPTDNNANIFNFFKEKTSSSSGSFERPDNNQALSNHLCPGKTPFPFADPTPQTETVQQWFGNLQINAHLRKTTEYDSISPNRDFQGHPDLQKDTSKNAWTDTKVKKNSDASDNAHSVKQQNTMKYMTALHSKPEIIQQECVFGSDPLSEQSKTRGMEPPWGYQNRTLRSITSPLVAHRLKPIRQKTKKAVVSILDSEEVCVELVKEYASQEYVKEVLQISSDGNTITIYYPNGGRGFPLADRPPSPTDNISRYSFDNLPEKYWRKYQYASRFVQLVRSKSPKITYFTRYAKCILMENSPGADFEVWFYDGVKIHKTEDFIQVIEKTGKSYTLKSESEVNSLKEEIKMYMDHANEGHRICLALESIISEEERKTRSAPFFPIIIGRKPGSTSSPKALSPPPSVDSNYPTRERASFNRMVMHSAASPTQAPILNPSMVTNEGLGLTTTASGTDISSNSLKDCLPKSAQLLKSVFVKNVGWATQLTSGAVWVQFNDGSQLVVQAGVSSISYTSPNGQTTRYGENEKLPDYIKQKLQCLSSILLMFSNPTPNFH

Homo sapiens = species on record: Homo sapiens; experiment: Selectivity ratio of IC50 for Aurora A kinase to IC50 for Aurora B kinase
[7] = Clearance in mouse at 3 mg/kg, iv; assay type: ADME, organism-based; parameters: dose 3 mg/kg, route intravenous; conditions: in vivo
Mus musculus [8] = experiment: AUC in mouse at 10 mg/kg, po; assay type: ADME, organism-based, Plasma; parameters: dose 10 mg/kg, route oral; conditions: in vivo
Summary of the method: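 Pyrrolotriazines were given by oral cassette dosing at 10 mpk, with several compounds in one cassette. Oral exposure is reported as AUC.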

Mus musculus [9] = experiment: Inhibition of histone 3 phosphorylation in leukemia xenografted mouse model at 50 mg/kg, ip measured after 4 hrs; assay type: functional; conditions: route intraperitoneal
Summary of the method: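 Leukemia-engrafted mouse model dosed 50 mpk IP. Histone H3 phosphorylation was measured 4 h after the dose as percent inhibition.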

Aurora kinase A [10] = molecular target: T3, Aurora kinase A; experiment: Inhibition of Aurora A kinase by HTRF analysis in presence of 1 mM ATP
[11] = Volume of distribution in mouse at 3 mg/kg, iv; assay type: ADME, organism-based; parameters: dose 3 mg/kg, route intravenous; conditions: in vivo
[12] = Oral bioavailability in mouse at 10 mg/kg; assay type: ADME, organism-based; conditions: in vivo
[13] = Distribution half life in mouse at 3 mg/kg, iv; assay type: ADME, organism-based; parameters: dose 3 mg/kg, route intravenous; conditions: in vivo, read-out: alphat1/2 (converted)

T1 sequence (Q96GD4 whole entry): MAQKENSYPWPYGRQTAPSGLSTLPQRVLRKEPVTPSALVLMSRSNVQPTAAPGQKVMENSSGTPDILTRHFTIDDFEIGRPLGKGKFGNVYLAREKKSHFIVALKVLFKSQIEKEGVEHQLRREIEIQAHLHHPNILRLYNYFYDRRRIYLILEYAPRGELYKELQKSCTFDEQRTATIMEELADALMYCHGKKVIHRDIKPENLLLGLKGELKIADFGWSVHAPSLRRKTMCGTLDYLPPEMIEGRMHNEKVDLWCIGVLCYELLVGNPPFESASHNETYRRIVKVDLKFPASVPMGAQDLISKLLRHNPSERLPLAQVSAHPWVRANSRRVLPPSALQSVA
Sequence of Activin receptor type-1-like (P37023 whole entry): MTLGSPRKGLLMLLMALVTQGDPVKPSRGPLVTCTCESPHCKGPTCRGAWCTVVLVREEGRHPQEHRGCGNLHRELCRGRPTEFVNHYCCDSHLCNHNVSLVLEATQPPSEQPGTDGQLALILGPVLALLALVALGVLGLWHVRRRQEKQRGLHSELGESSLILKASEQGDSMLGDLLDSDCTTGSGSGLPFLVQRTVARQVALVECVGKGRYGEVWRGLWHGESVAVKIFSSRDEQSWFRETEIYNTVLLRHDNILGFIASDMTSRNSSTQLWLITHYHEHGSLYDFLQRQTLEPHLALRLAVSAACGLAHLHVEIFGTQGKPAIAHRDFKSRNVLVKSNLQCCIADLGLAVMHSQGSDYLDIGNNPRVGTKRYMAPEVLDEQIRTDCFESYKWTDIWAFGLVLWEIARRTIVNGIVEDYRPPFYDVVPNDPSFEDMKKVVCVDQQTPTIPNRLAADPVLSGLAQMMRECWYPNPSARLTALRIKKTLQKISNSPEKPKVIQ

| IC50 (Aurora kinase B [4]) | Ratio IC50 (Homo sapiens) | IC50 (Aurora kinase A [10]) | SMILES | EC15 (NCI-H1299) | also measured |
| --- | --- | --- | --- | --- | --- |
| 9 nM |  |  | Nc1ncnn2ccc(C(=O)Nc3ccc(NC(=O)Nc4cccc(F)c4)cc3)c12 | 3 nM | IC50 (Aurora kinase B [1]): < 3 nM; IC50 [2]: > 10000 nM; IC50 (Aurora kinase A [3]): < 3 nM; IC50 [5]: > 10000 nM; IC50 [6]: < 3 nM |
|  |  |  | Nc1noc2cccc(C(=O)Nc3cccc(CNC(=O)Nc4ccc(Cl)cc4)c3)c12 | 12 nM |  |
| 7 nM | 696 | 4780 nM | Nc1noc2cccc(C(=O)Nc3cccc(CNC(=O)Nc4ccc(F)c(F)c4)c3)c12 | 15 nM | clearance [7]: 6.5 mL/min/kg; AUC (Mus musculus [8]): 8 uM.hr/ml; inhibition in vivo at 50 mg/kg (Mus musculus [9]): 87%; Vd [11]: 0.96 L/kg; bioavailability [12]: 31%; half-life [13]: 1.7 h |
|  |  |  | Nc1n[nH]c2cccc(C(=O)Nc3cccc(CNC(=O)Nc4ccc(F)c(F)c4)c3)c12 | 143 nM |  |
|  |  |  | Nc1nsc2cccc(C(=O)Nc3cccc(CNC(=O)Nc4ccc(C(F)(F)F)cc4)c3)c12 | 18 nM |  |
|  |  |  | Nc1ncnn2ccc(C(=O)Nc3ccc(NC(=O)Nc4ccsc4)cc3)c12 | 6 nM |  |
| 36 nM | 2.4 | 88 nM | Nc1ncnn2ccc(C(=O)Nc3ccc(NC(=O)Nc4ccc(F)cc4)cc3)c12 | 16 nM |  |
|  |  |  | Nc1nsc2cccc(C(=O)Nc3cccc(CNC(=O)Nc4cccc(F)c4)c3)c12 | 18 nM |  |
| 55 nM | > 227 | > 12500 nM | Nc1noc2cccc(C(=O)Nc3cccc(CNC(=O)Nc4ccccc4F)c3)c12 | 124 nM |  |
| 18 nM | 210 | 3790 nM | Nc1noc2cccc(C(=O)Nc3cccc(CNC(=O)Nc4ccccc4)c3)c12 | 47 nM |  |
|  |  |  | Nc1noc2cccc(C(=O)Nc3cccc(CNC(=O)Nc4ccc(F)cc4)c3)c12 | 30 nM |  |
|  |  |  | Nc1ncnn2ccc(C(=O)Nc3ccc(NC(=O)NC4CCCC4)cc3)c12 | 15 nM |  |
|  |  |  | Nc1ncnn2ccc(C(=O)Nc3cccc(CNC(=O)Nc4ccc(C(F)(F)F)cc4)c3)c12 | 6 nM |  |
| 450 nM |  | > 12500 nM | Nc1noc2cccc(C(=O)Nc3cccc(CC(=O)Nc4cccc(F)c4)c3)c12 |  |  |
|  |  |  | Nc1n[nH]c2cccc(C(=O)Nc3cccc(CNC(=O)Nc4cccc(F)c4)c3)c12 | 111 nM |  |
| 140 nM | > 89 | > 12500 nM | Nc1noc2cccc(C(=O)Nc3ccc(NC(=O)Nc4ccc(Cl)cc4)cc3)c12 |  |  |
|  |  |  | Nc1noc2cccc(C(=O)Nc3cccc(CNC(=O)Nc4ccc(C(F)(F)F)cc4)c3)c12 | 13 nM | clearance [7]: 2.17 mL/min/kg; AUC (Mus musculus [8]): 61 uM.hr/ml; Vd [11]: 0.23 L/kg; bioavailability [12]: 77%; half-life [13]: 1.3 h |
|  |  |  | Nc1ncnn2ccc(C(=O)Nc3cccc(CNC(=O)Nc4cccc(Cl)c4)c3)c12 | 2 nM |  |
|  |  |  | Nc1ncnn2ccc(C(=O)Nc3cccc(CNC(=O)Nc4ccc(Cl)cc4)c3)c12 | 1 nM |  |
|  |  |  | Nc1ncnn2ccc(C(=O)Nc3cccc(CNC(=O)Nc4cccc(F)c4)c3)c12 | 2 nM |  |
|  |  |  | Cc1ccc(NC(=O)NCc2cccc(NC(=O)c3cccc4onc(N)c34)c2)cc1 | 1 nM |  |
| 480 nM | > 26 | > 12500 nM | Nc1noc2cccc(C(=O)Nc3ccc(NC(=O)Nc4ccc(F)cc4)cc3)c12 |  |  |
|  |  |  | Cc1ccc(NC(=O)NCc2cccc(NC(=O)c3ccn4ncnc(N)c34)c2)cc1 | 1 nM |  |
| 59 nM | 54 | 3180 nM | Nc1noc2cccc(C(=O)Nc3cccc(CNC(=O)Nc4cccc(F)c4)c3)c12 | 3 nM | clearance [7]: 8.83 mL/min/kg; AUC (Mus musculus [8]): 5 uM.hr/ml; Vd [11]: 0.54 L/kg; bioavailability [12]: 28%; half-life [13]: 0.7 h |
| > 12500 nM |  | > 12500 nM | Nc1noc2cccc(C(=O)Nc3cccc(CNC(=O)Cc4cccc(F)c4)c3)c12 |  |  |
| 172 nM | 73 | 12500 nM | Cn1nc(N)c2c(C(=O)Nc3cccc(CNC(=O)Nc4ccc(C(F)(F)F)cc4)c3)cccc21 |  |  |
|  |  |  | Cc1cccc(NC(=O)Nc2ccc(NC(=O)c3ccn4ncnc(N)c34)cc2)c1 | 9 nM |  |
| 36 nM | 347 | 12500 nM | Nc1nsc2cccc(C(=O)Nc3cccc(CNC(=O)Nc4ccc(F)c(F)c4)c3)c12 | 21 nM |  |
